Experimental data from ChEMBL document CHEMBL2417474, “Synthesis, antiproliferative and anti-inflammatory activities of some novel 6-aryl-2-(p-(methanesulfonyl)phenyl)-4,5-dihydropyridazi-3(2H)-ones” (Eur J Med Chem, 2013).

Key:
Type in all cases: functional
Rattus norvegicus = experiment: Antiinflammatory activity in Wistar rat assessed as inhibition of carrageenan-induced paw edema at 0.05 mmol/kg, po administered 30 mins prior challenge measured after 3 hrs
Procedure, shortened: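 Wistar rats of either sex, 150–175 g, fasted 16 h, 6 per group. Dosed orally at 0.05 mmol/kg, suspended in 1% CMC in water (10 ml/kg). 30 min later, 0.1 ml of 1% carrageenan in saline injected subplantar into the left hind paw. Paw volume read by plethysmometer at 0, 3 and 5 h. % inhibition = (1 − Vt/Vc) × 100 against the vehicle group.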

MDA-MB-468 [1] = experiment: Growth inhibition of human MDA-MB-468 cells assessed as cell growth at 10 uM after 48 hrs by sulforhodamine B assay; settings: MDA-MB-468, 48 h, read-out: Activity
DU-145 [2] = experiment: Growth inhibition of human DU145 cells assessed as cell growth at 10 uM after 48 hrs by sulforhodamine B assay; settings: DU-145, 48 h, read-out: Activity
[3] = Growth inhibition of human NCI-ADR-RES cells assessed as cell growth at 10 uM after 48 hrs by sulforhodamine B assay; settings: read-out: Activity
OVCAR-3 = experiment: Growth inhibition of human OVCAR3 cells assessed as cell growth at 10 uM after 48 hrs by sulforhodamine B assay; settings: OVCAR-3, 48 h, read-out: Activity
Malme-3M = experiment: Growth inhibition of human MALME-3M cells assessed as cell growth at 10 uM after 48 hrs by sulforhodamine B assay; settings: read-out: Activity
SNB-75 = experiment: Growth inhibition of human SNB75 cells assessed as cell growth at 10 uM after 48 hrs by sulforhodamine B assay; settings: SNB-75, 48 h, read-out: Activity
KM12 = experiment: Growth inhibition of human KM12 cells assessed as cell growth at 10 uM after 48 hrs by sulforhodamine B assay; settings: KM12, 48 h, read-out: Activity
HT-29 = experiment: Growth inhibition of human HT-29 cells assessed as cell growth at 10 uM after 48 hrs by sulforhodamine B assay; settings: HT-29, 48 h, read-out: Activity
COLO 205 [4] = experiment: Growth inhibition of human COLO205 cells assessed as cell growth at 10 uM after 48 hrs by sulforhodamine B assay; settings: COLO 205, 48 h, read-out: Activity
K562 [5] = experiment: Growth inhibition of human K562 cells assessed as cell growth at 10 uM after 48 hrs by sulforhodamine B assay; settings: K562, 48 h, read-out: Activity
MDA-MB-468 [6] = experiment: Growth inhibition of human MDA-MB-468 cells after 48 hrs by sulforhodamine B assay; settings: MDA-MB-468, 48 h
Procedure, shortened: (§1)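 NCI 60-cell-line panel. Cells were grown in medium with 5% fetal calf serum and 2 mM L-glutamine, then preincubated 24 h in plates. Compounds were added from DMSO at five 10-fold concentrations from 100 to 0.01 µM and left on cells continuously for 48 h. Cell growth was read by sulforhodamine B protein stain. GI50 is the concentration that halves net protein increase relative to control cells.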

DU-145 [7] = experiment: Growth inhibition of human DU145 cells after 48 hrs by sulforhodamine B assay; settings: DU-145, 48 h; for CC50: read-out: LC50 (the source's name)
Procedure, shortened: (§2)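 NCI 60-cell-line panel grown in RPMI-type medium with 5% fetal calf serum and 2 mM L-glutamine. Cells preincubated 24 h, then exposed continuously for 48 h to compound in DMSO at 10^-4 to 10^-8 M (five 10-fold levels). Growth read by SRB protein stain. GI50 is the concentration giving a 50% reduction in net protein increase relative to control cells.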

SN12C = experiment: Growth inhibition of human SN12C cells after 48 hrs by sulforhodamine B assay
Procedure, shortened: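 Part of the NCI 60-cell-line panel. Cells were grown in 1640 medium with 5% fetal calf serum and 2 mM L-glutamine, then preincubated 24 h before compound was added. Compounds in DMSO were tested at five concentrations (100, 10, 1, 0.1, 0.01 µM) with 48 h continuous exposure. Read-out was SRB protein staining; GI50 is the concentration halving the net protein increase versus control.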

M14 = experiment: Growth inhibition of human M14 cells after 48 hrs by sulforhodamine B assay; settings: M14, 48 h; for CC50: read-out: LC50 (the source's name); procedure, shortened: as §2
U-251 = experiment: Growth inhibition of human U251 cells after 48 hrs by sulforhodamine B assay; settings: U-251, 48 h; for CC50: read-out: LC50 (the source's name)
Procedure, shortened: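 NCI 60-line panel. Cells were grown in medium with 5% fetal calf serum and 2 mM L-glutamine and preincubated 24 h in plates. Compound in DMSO was added at 10^-4 to 10^-8 M (five 10-fold levels), with continuous exposure for 48 h. Growth was read by SRB protein staining. GI50 is the concentration giving 50% reduction in net protein increase versus control cells.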

LOX IMVI = experiment: Growth inhibition of human LOXIMVI cells after 48 hrs by sulforhodamine B assay; settings: for CC50: read-out: LC50 (the source's name); procedure, shortened: as §2
SNB-19 = experiment: Growth inhibition of human SNB19 cells after 48 hrs by sulforhodamine B assay; settings: SNB-19, 48 h; for CC50: read-out: LC50 (the source's name); procedure, shortened: as §1
HCT-116 = experiment: Growth inhibition of human HCT116 cells after 48 hrs by sulforhodamine B assay; settings: HCT-116, 48 h; procedure, shortened: as §2
COLO 205 [8] = experiment: Growth inhibition of human COLO205 cells after 48 hrs by sulforhodamine B assay; settings: COLO 205, 48 h; for CC50: read-out: LC50 (the source's name); procedure, shortened: as §2
[9] = Growth inhibition of human HCC2998 cells after 48 hrs by sulforhodamine B assay; settings: HCC 2998, 48 h; for CC50: read-out: LC50 (the source's name); procedure, shortened: as §2
NCI-H460 = experiment: Growth inhibition of human NCI-H460 cells after 48 hrs by sulforhodamine B assay; settings: NCI-H460, 48 h; for CC50: read-out: LC50 (the source's name); procedure, shortened: as §1
HOP-62 = experiment: Growth inhibition of human HOP62 cells after 48 hrs by sulforhodamine B assay; settings: HOP-62, 48 h; for CC50: read-out: LC50 (the source's name); procedure, shortened: as §2
HOP-92 = experiment: Growth inhibition of human HOP92 cells after 48 hrs by sulforhodamine B assay; settings: HOP-92, 48 h; for CC50: read-out: LC50 (the source's name); procedure, shortened: as §2
RPMI-8226 = experiment: Growth inhibition of human RPMI8226 cells after 48 hrs by sulforhodamine B assay; settings: RPMI-8226, 48 h; for CC50: read-out: LC50 (the source's name); procedure, shortened: as §1
MOLT-4 = experiment: Growth inhibition of human MOLT4 cells after 48 hrs by sulforhodamine B assay; settings: MOLT-4, 48 h; procedure, shortened: as §1
K562 [10] = experiment: Growth inhibition of human K562 cells after 48 hrs by sulforhodamine B assay; settings: K562, 48 h; for CC50: read-out: LC50 (the source's name); procedure, shortened: as §2

SMILES: Cc1cc(O)ccc1C1=NN(c2ccc(S(C)(=O)=O)cc2)C(=O)CC1
- inhibition in vivo at 50 µmol/kg (Rattus norvegicus): 33.3%
- growth at 10 µM (MDA-MB-468 [1]): 103%
- growth at 10 µM (DU-145 [2]): 92.2%
- growth at 10 µM [3]: 40.6%
- growth at 10 µM (OVCAR-3): 65.1%
- growth at 10 µM (Malme-3M): 52.7%
- growth at 10 µM (SNB-75): 75.2%
- growth at 10 µM (KM12): 47.6%
- growth at 10 µM (HT-29): 38.9%
- growth at 10 µM (COLO 205 [4]): 65.8%
- growth at 10 µM (K562 [5]): 20.6%
- GI50 (MDA-MB-468 [6]): 11 µM
- LC50 (concentration killing 50% of cells) (MDA-MB-468 [6]): > 100 µM
- TGI (MDA-MB-468 [6]): 44.3 µM
- GI50 (DU-145 [7]): 24.7 µM
- TGI (DU-145 [7]): > 100 µM
- CC50 (DU-145 [7]): > 100 µM
- GI50 (SN12C): 7.18 µM
- LC50 (SN12C): > 100 µM
- TGI (SN12C): > 100 µM
- GI50 (M14): 3.85 µM
- TGI (M14): > 100 µM
- CC50 (M14): > 100 µM
- GI50 (U-251): 4.3 µM
- TGI (U-251): > 100 µM
- CC50 (U-251): > 100 µM
- GI50 (LOX IMVI): 7.25 µM
- TGI (LOX IMVI): > 100 µM
- CC50 (LOX IMVI): > 100 µM
- GI50 (SNB-19): 50.4 µM
- TGI (SNB-19): > 100 µM
- CC50 (SNB-19): > 100 µM
- GI50 (HCT-116): 3.78 µM
- LC50 (concentration killing 50% of cells) (HCT-116): > 100 µM
- TGI (HCT-116): > 100 µM
- GI50 (COLO 205 [8]): 6.62 µM
- TGI (COLO 205 [8]): 74.4 µM
- CC50 (COLO 205 [8]): > 100 µM
- GI50 [9]: 46.7 µM
- TGI [9]: > 100 µM
- CC50 [9]: > 100 µM
- GI50 (NCI-H460): 3.87 µM
- TGI (NCI-H460): > 100 µM
- CC50 (NCI-H460): > 100 µM
- GI50 (HOP-62): 9.07 µM
- TGI (HOP-62): > 100 µM
- CC50 (HOP-62): > 100 µM
- GI50 (HOP-92): 6.49 µM
- TGI (HOP-92): > 100 µM
- CC50 (HOP-92): > 100 µM
- GI50 (RPMI-8226): 25.6 µM
- TGI (RPMI-8226): > 100 µM
- CC50 (RPMI-8226): > 100 µM
- GI50 (MOLT-4): 14.3 µM
- LC50 (MOLT-4): > 100 µM
- TGI (MOLT-4): > 100 µM
- GI50 (K562 [10]): 3.74 µM
- TGI (K562 [10]): > 100 µM
- CC50 (K562 [10]): > 100 µM

SMILES: CCc1ccc(C2=NN(c3ccc(S(C)(=O)=O)cc3)C(=O)CC2)cc1
- inhibition in vivo at 50 µmol/kg (Rattus norvegicus): 46.7%
- growth at 10 µM (MDA-MB-468 [1]): 50.7%
- growth at 10 µM (DU-145 [2]): 21.4%
- growth at 10 µM [3]: 6.7%
- growth at 10 µM (OVCAR-3): -13.6%
- growth at 10 µM (Malme-3M): 38.8%
- growth at 10 µM (SNB-75): 16.7%
- growth at 10 µM (KM12): 17.3%
- growth at 10 µM (HT-29): 11.5%
- growth at 10 µM (COLO 205 [4]): 22.5%
- growth at 10 µM (K562 [5]): 10.4%
- GI50 (MDA-MB-468 [6]): 3.75 µM
- LC50 (concentration killing 50% of cells) (MDA-MB-468 [6]): > 100 µM
- TGI (MDA-MB-468 [6]): 31.2 µM
- GI50 (DU-145 [7]): 5.66 µM
- TGI (DU-145 [7]): > 100 µM
- CC50 (DU-145 [7]): > 100 µM
- GI50 (SN12C): 4.81 µM
- LC50 (SN12C): > 100 µM
- TGI (SN12C): > 100 µM
- GI50 (M14): 0.63 µM
- TGI (M14): > 100 µM
- CC50 (M14): > 100 µM
- GI50 (U-251): 1.91 µM
- TGI (U-251): > 100 µM
- CC50 (U-251): > 100 µM
- GI50 (LOX IMVI): 3.5 µM
- TGI (LOX IMVI): > 100 µM
- CC50 (LOX IMVI): > 100 µM
- GI50 (SNB-19): 0.13 µM
- TGI (SNB-19): > 100 µM
- CC50 (SNB-19): > 100 µM
- GI50 (HCT-116): 0.73 µM
- LC50 (concentration killing 50% of cells) (HCT-116): > 100 µM
- TGI (HCT-116): > 100 µM
- GI50 (COLO 205 [8]): 1.02 µM
- TGI (COLO 205 [8]): 12.6 µM
- CC50 (COLO 205 [8]): 83.8 µM
- GI50 [9]: 5.27 µM
- TGI [9]: 53.4 µM
- CC50 [9]: > 100 µM
- GI50 (NCI-H460): 0.82 µM
- TGI (NCI-H460): 36.9 µM
- CC50 (NCI-H460): > 100 µM
- GI50 (HOP-62): 4.3 µM
- TGI (HOP-62): > 100 µM
- CC50 (HOP-62): > 100 µM
- GI50 (HOP-92): 1.58 µM
- TGI (HOP-92): 9.88 µM
- CC50 (HOP-92): > 100 µM
- GI50 (RPMI-8226): 0.42 µM
- TGI (RPMI-8226): > 100 µM
- CC50 (RPMI-8226): > 100 µM
- GI50 (MOLT-4): 3.52 µM
- LC50 (MOLT-4): > 100 µM
- TGI (MOLT-4): 6.75 µM
- GI50 (K562 [10]): 0.42 µM
- TGI (K562 [10]): > 100 µM
- CC50 (K562 [10]): > 100 µM
